# Like-named read-outs stand apart in the source and are kept apart here.
# Assays:
# [1] = test system: H16N2 (AR-/PR-/low ER expression); conditions: higher potency/efficacy than enzalutamide; cited from earlier work
# [2] = test system: women with locally advanced or metastatic TNBC or ER+ breast cancer; test: Treatment duration, discontinuations and dose modifications; format: in vivo, human; conditions: all dose cohorts; Twenty-one percent
# How it was run: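 Dosing was oral, once daily, in continuous 28-day cycles. Drug was stopped for loss of clinical benefit, an adverse event precluding further participation, or withdrawal of consent. Toxicity was graded by NCI CTCAE v4.03. Evaluations were every two weeks in Cycle 1, then monthly through the end-of-treatment visit.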
# [3] = test system: CYP17 lyase versus CYP17 17-α hydroxylase; conditions: cited from earlier work
# [4] = test system: women with locally advanced or metastatic TNBC or ER+ breast cancer; test: Phase 1 safety and tolerability: treatment-emergent adverse events and DLT; format: in vivo, human
# [5] = test system: tamoxifen-resistant MCF7 cells (TAMR); conditions: higher potency/efficacy than enzalutamide; cited from earlier work
# [6] = test system: unresectable locally advanced or metastatic breast cancer; test: Efficacy: clinical benefit rate and tumor response; format: in vivo, human
# How it was run: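 Women with triple-negative or postmenopausal ER+/HER2− unresectable locally advanced or metastatic disease took oral 150-mg tablets once daily in continuous 28-day cycles, in de-escalating cohorts. Imaging used bone scan, CT and/or MRI matching the baseline modality, every 2 months in year one and every 3 months thereafter. Clinical benefit was stable disease, partial or complete response (RECIST 1.1), scored at 16 weeks for TNBC and 24 weeks for ER+.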
# [7] = Pharmacokinetics after a single dose of seviteronel; format: in vivo, human
# How it was run: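 Women took a single oral dose as 150-mg tablets. Blood was drawn before dosing and at 0.5, 1, 2, 4, 6, 8 and 24 h afterward. Plasma drug was measured by LC-MS/MS, with a lower limit of quantification of 20 ng/mL (0.05 uM). Parameters were derived by noncompartmental analysis.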
# [8] = test system: MDA-MB-453 cells (ER−/AR+); conditions: higher potency/efficacy than enzalutamide; cited from earlier work
# [9] = test system: tamoxifen-resistant MCF7 xenograft; conditions: tamoxifen-resistant MCF7 mouse xenograft, compared to enzalutamide; cited from earlier work
# [10] = test system: AR, wild-type and mutated forms (e.g., F876L and T877A); conditions: cited from earlier work
# [11] = test system: MCF7 (ER+/low AR expression); conditions: higher potency/efficacy than enzalutamide; cited from earlier work
# metastatic breast cancer = conditions: cited from earlier work
# estradiol = conditions: cited from earlier work
# [12] = randomized phase 2, metastatic ER+ breast cancer, N = 297
# [13] = phase 2 TBCRC011, AR+ (ER−/PR−) metastatic breast cancer, N = 26
# [14] = MDV3100-11, AR+ TNBC, N = 118, intent to treat AR > 0%, ref (12)
smiles,measurement,setting,value
CC(C)[C@](O)(c1ccc2cc(OC(F)F)c(OC(F)F)cc2c1)c1c[nH]nn1 [Seviteronel],Cellular proliferation,[1],inhibited
same,Subjects with a dose reduction due to an AE,[2],4/19
same,Selectivity for CYP17 lyase versus CYP17 17-α hydroxylase inhibition,[3],approximately 10 fold
same,Deaths reported,"[4]; all considered unrelated to study drug (disease progression n=2, hepatic failure n=1, ischemic stroke n=1)",4
same,"Fatigue, AE incidence","[4]; female, human, in vivo",37%
same,"Nausea, AE incidence","[4]; female, human, in vivo",42%
same,Subjects with SAE Gr 3 or greater,"[4]; female, human, in vivo",12 subjects
same,"Tremor, AE incidence","[4]; female, human, in vivo",42%
same,"Vomiting, AE incidence","[4]; female, human, in vivo",37%
same,Recommended phase 2 dose (RP2D) in women,"[4]; female, human, in vivo, po",450 mg QD
same,Hepatic transaminase elevation,[4]; in vivo,not associated with hepatic transaminase elevation
same,Hypokalemia,[4]; in vivo,not seen
same,"Serious adverse events (SAE) Gr 3 or greater, number of events",[4]; in vivo,Fifteen
same,Tolerability,"[4]; in vivo, po",generally well tolerated
same,Growth of tamoxifen-resistant MCF7 cells,[5],inhibited
same,Subjects reaching at least CBR16,"[6]; 450 mg QD cohort (RP2D), 2 TNBC CBR16 and 2 ER+ CBR24",4 of 7
same,Subjects reaching CBR24 (24-week clinical benefit rate),"[6]; across dose groups, 2 of 19 subjects",11%
same,Subjects reaching at least CBR16 (16-week clinical benefit rate),"[6]; across dose groups, Five of 19 subjects",26.3%
same,Objective tumor responses,[6]; all dose cohorts,no objective tumor responses
same,half-life,"[7]; female, human, plasma, oral, 750 mg, Half-life, single dose, across 450, 600, 750 mg",6.4 to 8.4 h
same,Dose relationship of peak and trough plasma concentrations and AUC,"[7]; single dose, 450-750 mg, women",dose-proportional relationship
same,Relationship between exposure and body surface area and body mass index,[7]; three dose levels combined,moderate relationship
same,DHT-stimulated growth,[8],inhibited
same,Survival,[9],increased survival
same,Tumor growth,[9],inhibited tumor growth
same,AR inhibition mechanism,[10],competitive antagonism
same,Estrogen-stimulated proliferation and cell growth in a soft agar assay,[11],inhibited
C[C@]12CC[C@H](O)CC1=CC[C@@H]1[C@@H]2CC[C@]2(C)C(c3cccnc3)=CC[C@@H]12 [abiraterone],24-month CBR,"metastatic breast cancer; metastatic AR+ TNBC, N = 30, evaluable AR ≥ 10%",20%
same,24-month CBR,"metastatic breast cancer; metastatic ER+/AR+ breast cancer, N = 32, evaluable AR ≥ 1%",22%
same,Median PFS,metastatic breast cancer; [12],3.7 months
CC(O)(CS(=O)(=O)c1ccc(F)cc1)C(=O)Nc1ccc(C#N)c(C(F)(F)F)c1 (stereo not shown) [bicalutamide],24-week CBR,metastatic breast cancer; [13],19%
same,Median progression-free survival (PFS),metastatic breast cancer; [13],12 weeks
same,Objective responses,metastatic breast cancer; [13],no objective responses
CNC(=O)c1ccc(N2C(=S)N(c3ccc(C#N)c(C(F)(F)F)c3)C(=O)C2(C)C)cc1F [enzalutamide],16-week CBR,metastatic breast cancer; [14],25%
same,24-week CBR,metastatic breast cancer; [14],20%
same,Median PFS,metastatic breast cancer; [14],12.6 weeks
same,Increase in estradiol,estradiol; given in combination with anastrozole,40%
same,Increase in estradiol,estradiol; given in combination with exemestane,13%
C=C1C[C@@H]2[C@H](CC[C@]3(C)C(=O)CC[C@@H]23)[C@@]2(C)C=CC(=O)C=C12 [exemestane],Median PFS,metastatic breast cancer; [12],3.7 months
N#Cc1ccc(C(c2ccc(C#N)cc2)n2cncn2)cc1 [letrozole],Decline in estradiol,"estradiol; postmenopausal women with ER+ BC, by 3 months of treatment",approximately 36%
